Screening data (PubChem BioAssay)
M4 PAM: CHRM4 positive allosteric modulation | CHO-K1 hM4/Gqi5, Fluo-8 calcium fluorescence, ACh EC20; 0% = ACh EC20, 100% = maximal ACh | activation, % at 3 µM | 0.4% of 360,000 active;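 active means activation above its plate's cutoff, the mean activation of sample wells plus 3 SD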
Target sequence (P08173 whole entry, looked up): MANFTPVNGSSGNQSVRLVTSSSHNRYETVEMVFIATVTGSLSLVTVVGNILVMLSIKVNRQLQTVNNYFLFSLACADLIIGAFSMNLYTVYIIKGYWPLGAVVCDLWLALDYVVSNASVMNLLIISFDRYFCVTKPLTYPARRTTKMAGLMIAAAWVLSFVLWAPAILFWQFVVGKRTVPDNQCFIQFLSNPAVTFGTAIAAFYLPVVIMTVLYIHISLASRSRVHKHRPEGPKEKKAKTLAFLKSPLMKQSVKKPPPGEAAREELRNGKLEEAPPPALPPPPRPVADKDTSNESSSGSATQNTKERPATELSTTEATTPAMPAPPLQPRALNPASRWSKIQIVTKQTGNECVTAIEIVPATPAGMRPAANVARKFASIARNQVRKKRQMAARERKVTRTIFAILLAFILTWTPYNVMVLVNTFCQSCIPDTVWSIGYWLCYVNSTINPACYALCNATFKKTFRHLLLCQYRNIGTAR
M5 PAM: CHRM5 positive allosteric modulation | activation, % at 3 µM | 0.3% of 360,000 active | P08912 | CHO-K1 hM5, Fluo-8 calcium, ACh EC20 PAM; 0% = ACh EC20, 100% = ACh EC100;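 active means activation above the run cutoff, the mean activation of all test compounds plus 3 SD, cut at about 18% in these data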
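system = human M5 receptor in CHO-K1 cells | compound = one concentration, 3 µM final (nominal) | schedule = Post-acetylcholine fluorescence recording 140 s | signal = Fluo-8 calcium dye fluorescence, kinetic read | benchmarks = low control EC20 acetylcholine (0%), high control EC100 acetylcholine (100%) | repeats = singlicate, one well per test compound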
M4 antag: antagonists of human muscarinic M4 receptor (CHRM4) | P08173 | 0.73% of 360,000 active | inhibition, % at 3 µM | AID 624125 | CHO-hM4 cells, ACh EC80, Fluo-8 calcium fluorescence;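 active means inhibition above its plate's cutoff, the mean inhibition of sample wells plus 3 SD, cut at about 27% in these data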;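 further: 0% = acetylcholine EC80 with DMSO and 100% = DMSO without agonist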
CHRM5 agonist: CHRM5 agonism in calcium assay. P08912. 0.19% of 360,000 active. activation, % at 3 µM. CHO-K1 hM5 cells, Fluo-8 calcium fluorescence; 0% DMSO wells, 100% maximal acetylcholine response;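 active means activation above the run's mean over test compounds plus 3 SD, cut at about 23% in these data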;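 further: signal is peak over basal fluorescence ratio across the kinetic read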
CHRM4 agonist: agonists of human muscarinic M4 receptor (CHRM4) | CHO-K1 hM4/Gqi5, Fluo-8 calcium fluorescence; vehicle 0%, full acetylcholine response 100% | activation, % at 3 µM | 0.14% of 360,000 active | AID 624127;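 active means activation above the run mean over all test wells plus 3 SD, cut at about 32% in these data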;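 further: peak over basal fluorescence ratio per well then scaled between controls; 0% = DMSO wells and 100% = acetylcholine at EC100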
CHRM5 antagonist: CHRM5 antagonism in calcium assay; P08912; CHO-hM5 cells, Fluo-8 calcium fluorescence, ACh EC80; inhibition, % at 3 µM; 0.59% of 360,000 active; AID 624040;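 active means inhibition above a per-plate cutoff, the mean of that plate's test compounds plus 3 SD, cut at about 27% in these data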;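 further: 0% = acetylcholine EC80 with DMSO and 100% = DMSO without agonist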
* marks the source's active call; other numbers are inactive results; ! = repeats disagree. In the library only some 1.8% were active in any assay of this set; here they are far more common.

SMILES	M4 PAM	M5 PAM	M4 antag	CHRM5 agonist	CHRM4 agonist	CHRM5 antagonist
CC(=O)c1c(N2CCCCC2)nc(=S)n(Cc2ccccc2)c1C	-10	-1	7	-6	1	-1
CN1CCN(c2ccncc2S(=O)(=O)N2CCCCC2)CC1	-3	-20	-1	-6	1	0
C=C1C2=C(C(=O)N1OC)[C@@H](O)[C@@](C)(O)[C@@H](CCCCC)O2	22*	5	-17	1	0	-5
COc1ccc(-c2nnc(-c3ccc(OCC(C)C)cc3)o2)cc1	22*	9	-6	-4	2	-6
Cc1c(C)c2ccc(O)c(CN3CCCC3)c2oc1=O	8	4	1	-4	0	2
CCN(CC)C(=O)Cn1cc(C(=O)C(=O)NCCc2c[nH]c3ccccc23)c2ccccc21	-5	-3	2	-4	11	5
Cc1ccccc1NCC(=O)N/N=C/c1c[nH]c2ccccc12	-5	-5	-2	-2	6	2
Cc1noc(C)c1S(=O)(=O)NCCN1CCN(c2ccccc2)CC1	17*	4	-12	-4	4	-5
Cc1cc(/C=C2\C(=N)N3N=C(S(C)(=O)=O)SC3=NC2=O)c(C)n1Cc1ccccc1	2	2	0	0	1	6
CCOC(=O)C1CCCN(c2c(C(=O)c3ccccc3)cnc3ccc(OC)cc23)C1 (stereo unspecified)	-10	-20	5	32*	11	7
CN(C(=O)COC(=O)c1ccc2ccccc2n1)C1CCCCC1	25*	11	2	2	2	0
CCOC(=O)c1ccc(NC(=O)CCCN2C(=O)NC3(CCCC3)C2=O)cc1	5	-7	-1	1	2	11
Cc1cc(C)cc(NC(=O)Cc2ccc(-n3cccc3)cc2)c1	6	-6	-16	-5	0	3
O=C1C=CC(=O)N1c1cccc(-c2ccccc2)c1	-49	-16	42*	-2	16	2
Cc1ccc(S(=O)(=O)Nc2cccc3ncccc23)s1	-2	-16	28*	-10	2	26
CCOC(=O)C1=C[C@@H](CC)N(S(=O)(=O)c2ccc(C)cc2)[C@H]1c1ccccc1	-9	-5	3	-3	-2	2
CN(CC(=O)Nc1cccc(C#N)c1)Cc1ccc(Cl)cc1	6	1	-9	-4	3	6
Cc1ccnc(SCC(=O)Nc2sc3c(c2C#N)CCCC3)n1	-11	-16	26	2	13	30*
O=c1[nH]c(C2CCN(S(=O)(=O)c3ccc4c(c3)OCCO4)CC2)nc2c1nnn2Cc1ccccc1	-21	5	90*	-1	0	2
CCCc1c(-c2cccc(Br)c2)ncn1Cc1cccc(-c2ccccc2)c1	-14	-13	6	0	3	13
O=C(Nc1nnc(-c2ccco2)o1)c1ccc(S(=O)(=O)N2CCCC2)cc1	2	7	5	0	1	-15
Cc1ccc(-c2nnc(COC(=O)c3cccs3)o2)cc1	0	-5	-7	-5	2	14
Cc1cc(C)c2c3c(sc2n1)C(=O)N(c1ccccc1)CC(=O)N3	17	-1	32*	-1	3	3
COc1ccccc1CNC(=O)COC(=O)c1ccc(C)c(S(=O)(=O)N2CCCCC2)c1	-2	-7	-5	-4	5	1
CC(=O)/C=C1/C(=O)Nc2ccccc21	2	9	4	0	2	28*
C(=N\N1CCN(Cc2cccc3ccccc23)CC1)/c1cccnc1	-1	3	-1	-1	0	0
CC(=O)Nc1ccc(C(=O)OCC(=O)Nc2ccc(N3CCOCC3)cc2)cc1	-3	-1	5	-2	1	9
